The results in this text go back to ChEMBL document CHEMBL4673268, “The optimization of a novel selective antagonist for human M muscarinic acetylcholine receptor” (Bioorg Med Chem Lett, 2020).

Test [1] addresses T1, Muscarinic acetylcholine receptor M4 (Homo sapiens, UniProt P08173).
T1 sequence (P08173 whole entry): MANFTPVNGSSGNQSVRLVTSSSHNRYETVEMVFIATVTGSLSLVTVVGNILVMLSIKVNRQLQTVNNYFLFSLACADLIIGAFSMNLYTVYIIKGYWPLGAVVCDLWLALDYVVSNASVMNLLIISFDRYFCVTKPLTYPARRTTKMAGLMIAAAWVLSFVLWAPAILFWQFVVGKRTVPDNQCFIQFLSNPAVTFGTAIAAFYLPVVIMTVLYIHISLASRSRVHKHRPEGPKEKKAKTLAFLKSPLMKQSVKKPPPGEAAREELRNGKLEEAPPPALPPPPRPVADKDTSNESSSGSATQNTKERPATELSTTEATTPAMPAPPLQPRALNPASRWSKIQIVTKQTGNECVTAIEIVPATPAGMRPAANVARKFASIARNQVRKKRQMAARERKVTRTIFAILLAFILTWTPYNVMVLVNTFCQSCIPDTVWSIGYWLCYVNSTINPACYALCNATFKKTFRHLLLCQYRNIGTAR
Put plainly: Displacement of [3H]-NMS from muscarinic M4 receptor (unknown origin) expressed in CHO-K1 cell membranes assessed as inhibition constant by radioligand competition analysis. Set-up: species or system Cell membrane. Summed up: (§1)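 Inhibition constants came from radioligand competition binding. Acetylcholine and atropine were included as positive controls for competitive binding. Values are given as mean ± SEM.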
(In general: In a radioligand displacement assay an active substance lowers the binding of a labelled ligand.)

Test [2] has as its target Muscarinic acetylcholine receptor M3 (Homo sapiens, UniProt P20309). Put plainly: Displacement of [3H]-NMS from muscarinic M3 receptor (unknown origin) expressed in CHO-K1 cell membranes assessed as inhibition constant by radioligand competition analysis. Set-up: species or system Cell membrane. Put shortly:
as §1

The target in test [3] is T2, Muscarinic acetylcholine receptor M1 (Homo sapiens, UniProt P11229).
T2 sequence (P11229 whole entry): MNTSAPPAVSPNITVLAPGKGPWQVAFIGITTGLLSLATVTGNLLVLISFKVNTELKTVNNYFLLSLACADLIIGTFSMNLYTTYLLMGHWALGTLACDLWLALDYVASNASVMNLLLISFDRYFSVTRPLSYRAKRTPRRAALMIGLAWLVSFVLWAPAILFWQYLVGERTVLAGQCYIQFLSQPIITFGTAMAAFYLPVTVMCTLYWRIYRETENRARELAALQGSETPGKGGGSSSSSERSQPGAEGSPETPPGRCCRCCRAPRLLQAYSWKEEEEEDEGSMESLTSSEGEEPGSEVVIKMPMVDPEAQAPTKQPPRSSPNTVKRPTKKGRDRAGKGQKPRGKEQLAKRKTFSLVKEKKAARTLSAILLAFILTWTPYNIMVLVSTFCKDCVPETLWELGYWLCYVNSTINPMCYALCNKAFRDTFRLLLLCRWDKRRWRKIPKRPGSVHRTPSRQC
Put plainly: Displacement of [3H]-NMS from muscarinic M1 receptor (unknown origin) expressed in CHO-K1 cell membranes assessed as inhibition constant by radioligand competition analysis. More on the design: species or system Cell membrane. Summed up:
as §1

Test [4] concerns the target T3, Muscarinic acetylcholine receptor M2 (Homo sapiens, UniProt P08172).
T3 sequence (P08172 whole entry): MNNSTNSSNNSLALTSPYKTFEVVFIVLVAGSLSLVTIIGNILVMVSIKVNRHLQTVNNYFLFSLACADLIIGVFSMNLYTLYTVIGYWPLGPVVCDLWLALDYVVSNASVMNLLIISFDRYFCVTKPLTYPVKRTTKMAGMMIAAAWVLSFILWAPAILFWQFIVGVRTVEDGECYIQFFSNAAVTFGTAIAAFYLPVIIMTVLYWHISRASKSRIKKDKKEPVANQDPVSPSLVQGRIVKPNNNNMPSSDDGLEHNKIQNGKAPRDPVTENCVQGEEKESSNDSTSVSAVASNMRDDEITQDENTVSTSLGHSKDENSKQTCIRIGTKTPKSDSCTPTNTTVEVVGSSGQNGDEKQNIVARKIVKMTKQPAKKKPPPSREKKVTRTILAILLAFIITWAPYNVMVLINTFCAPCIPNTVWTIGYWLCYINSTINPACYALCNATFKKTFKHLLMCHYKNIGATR
Briefly: Displacement of [3H]-NMS from muscarinic M2 receptor (unknown origin) expressed in CHO-K1 cell membranes assessed as inhibition constant by radioligand competition analysis. Set-up: species or system Cell membrane.

For test [5], the target named is T3, Muscarinic acetylcholine receptor M2. Briefly: Antagonist activity at human muscarinic M2 receptor expressed in CHO cells co-expressing Galpha15 assessed as inhibition of acetylcholine-induced calcium mobilization relative to acetylcholine. It is filed as functional, cell-based. In general terms: A change in cytosolic calcium serves as a functional read-out for many receptors and channels.

The Ki is the dissociation constant of the complex between target and ligand, obtained from inhibition or displacement. For orientation: IC50 means the midpoint of a concentration-inhibition curve.

Sequence of Muscarinic acetylcholine receptor M3 (P20309 whole entry): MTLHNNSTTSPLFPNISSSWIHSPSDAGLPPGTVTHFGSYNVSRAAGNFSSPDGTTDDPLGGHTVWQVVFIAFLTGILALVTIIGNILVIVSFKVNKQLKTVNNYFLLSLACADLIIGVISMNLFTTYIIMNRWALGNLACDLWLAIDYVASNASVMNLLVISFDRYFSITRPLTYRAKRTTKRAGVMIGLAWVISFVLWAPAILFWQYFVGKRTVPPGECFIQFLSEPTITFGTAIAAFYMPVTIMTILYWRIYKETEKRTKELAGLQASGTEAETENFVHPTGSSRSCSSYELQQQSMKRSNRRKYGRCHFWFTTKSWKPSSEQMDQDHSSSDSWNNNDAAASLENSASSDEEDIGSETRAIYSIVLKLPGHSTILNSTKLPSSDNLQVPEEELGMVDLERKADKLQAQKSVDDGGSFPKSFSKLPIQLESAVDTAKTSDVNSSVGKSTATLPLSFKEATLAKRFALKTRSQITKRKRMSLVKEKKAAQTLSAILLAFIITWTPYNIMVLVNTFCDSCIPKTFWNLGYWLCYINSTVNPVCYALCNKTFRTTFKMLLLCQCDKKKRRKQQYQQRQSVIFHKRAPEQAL

Regarding `O=C(CCN1CCCc2ccccc21)Nc1cccnn1`, the Ki was 14.1 µM in test [1], 29.5 µM in test [2] and 14.1 µM in test [3].

Consider `O=C(CCN1CCCc2ccccc21)NCc1cccs1`, for which the Ki in test [1] was 2.14 µM; in test [2] it was 7.24 µM; in test [4], 0.646 µM; in test [3], 0.646 µM. The IC50 in test [5] is 1.02 µM.

For the compound `O=C(CN1CCCc2ccccc21)N1CCCCC1`, the Ki in test [1] is 1.23 µM; in test [2] it was 11 µM; in test [4] it was 0.417 µM; in test [3] it was 2.88 µM. Further, the IC50 in test [5] is 0.437 µM.

As for `O=C(CCN1CCCc2ccccc21)NC1CCCCC1`, the Ki in test [1] was 0.158 µM; in test [2], 1.74 µM; in test [3], 0.229 µM.

As for `CC1CCc2ccccc2N1CC(=O)N1CCCCC1` (stereo not drawn), the Ki is 8.91 µM in test [1], 52.5 µM in test [2], 3.63 µM in test [4] and 28.2 µM in test [3]. The 50% inhibitory concentration (IC50) in test [5] is 7.41 µM.

Take `O=C(CCN1CCCc2ccccc21)Nc1ccc(O)cc1F`: the Ki is over 100 µM in test [1], over 100 µM in test [2], 64.6 µM in test [4] and over 100 µM in test [3]. In addition, in test [5], the IC50 is over 100 µM.

As for `O=C(CCN1CCCc2ccccc21)N1CCCCC1CO` (stereo not drawn), the Ki in test [1] is 7.24 µM; in test [2], 31.6 µM; in test [4], 3.63 µM; in test [3], 11.5 µM. For the same compound, the IC50 in test [5] is 10.7 µM.

As for `Cn1ccc2c(NC(=O)CCN3CCCc4ccccc43)cccc21`, the Ki is 12 µM in test [1], over 100 µM in test [2], 2.29 µM in test [4] and 5.01 µM in test [3]. Also, the IC50 in test [5] is 0.427 µM.

Regarding `O=C(CN1CCCc2ccccc21)N1CCCC1`, the Ki was 1.38 µM in test [1], 7.41 µM in test [2], 0.389 µM in test [4] and 2.88 µM in test [3]. Besides, the IC50 in test [5] was 0.617 µM.

On to `CC1CCN(C(=O)CCN2CCCc3ccccc32)CC1`, for which the values for the Ki in test [1], in test [2] and in test [3] were 0.288 µM, 0.977 µM and 0.302 µM, respectively.

Take `O=C(CN1CCc2ccc(Br)cc21)N1CCCCC1`: the Ki in test [1], in test [2], in test [4] and in test [3] was over 100 µM in each case. Moreover, the IC50 in test [5] was over 100 µM.

On to `O=C(CN1CCCc2cnccc21)N1CCCC1`, for which the Ki in test [1] is over 100 µM; in test [2] it was 85.1 µM; in test [4], 43.7 µM; in test [3], 93.3 µM. Besides, the IC50 in test [5] is over 100 µM.

For `O=C(CN1CCc2ccc(F)cc21)N1CCCC1`, the Ki in test [1] is over 100 µM; in test [2] it was 95.5 µM; in test [4], 50.1 µM; in test [3], over 100 µM. In test [5], the half-maximal inhibitory concentration (IC50) is 75.9 µM.

Take `O=C(CCN1CCCc2ccccc21)N1CCCC(CO)C1` (stereo not drawn): the Ki was 1.74 µM in test [1], 5.25 µM in test [2], 0.617 µM in test [4] and 1.45 µM in test [3]. The IC50 in test [5] was 0.759 µM.

In the case of `O=C(CN1CCCc2cnccc21)N1CCCCC1`, the Ki in test [1] was 58.9 µM; in test [2], 60.3 µM; in test [4], 40.7 µM; in test [3], over 100 µM. Moreover, in test [5], the IC50 is over 100 µM.

Turning to `C[C@@H]1CCC[C@H](C)N1C(=O)CCN1CCCc2ccccc21`, the results for the Ki in test [1], in test [2] and in test [3] were 1.12 µM, 3.55 µM and 1.15 µM, respectively.

Take `O=C(CN1CCCc2ccc(O)cc21)N1CCCCC1`: the results for the Ki in test [1], in test [2] and in test [3] were 87.1 µM, over 100 µM and over 100 µM, respectively.

With `O=C(CCN1CCCc2ccccc21)N1CCC(O)CC1`, the Ki in test [1] was 17 µM; in test [2] it was 33.1 µM; in test [4], 13.2 µM; in test [3], 23.4 µM. Further, the IC50 in test [5] is 15.1 µM.

For `CCn1c2ccccc2c2ccc(NCC(=O)N3CCCCC3)cc21`, the results for the Ki in test [1], in test [2] and in test [3] were 91.2 µM, 44.7 µM and 43.7 µM, respectively.

On to `CC1CCCN(C(=O)CCN2CCCc3ccccc32)C1` (stereo not drawn), for which the Ki in test [1] was 0.776 µM; in test [2], 2.88 µM; in test [4], 0.407 µM; in test [3] it was 0.603 µM. For the same compound, the IC50 in test [5] is 1.51 µM.

Take `O=C(CCN1CCCc2ccccc21)NCc1ccco1`: the Ki in test [1] was 4.37 µM; in test [2], 12 µM; in test [4], 1.23 µM; in test [3], 2.63 µM. In test [5], the IC50 was 1.12 µM.

`CC1CCCC(C)N1C(=O)CCN1CCCc2ccccc21` (stereo not drawn): the figures for the Ki in test [1], in test [2] and in test [3] were 17.8 µM, 55 µM and 27.5 µM, respectively.

For `O=C(O)C1CCCN1C(=O)CCN1CCCc2ccccc21` (stereo not drawn), the Ki in test [1] was 0.891 µM; in test [2], 4.57 µM; in test [4], 0.575 µM; in test [3], 1.05 µM. In addition, in test [5], the IC50 is 0.776 µM.

On to `O=C(CCN1CCCc2ccccc21)NC1CCCC1`, for which the Ki in test [1] was 0.257 µM; in test [2], 2.57 µM; in test [3] it was 0.245 µM.

`CC1CCc2ccccc2N1CC(=O)N1CCCC1` (stereo not drawn): the Ki was 6.31 µM in test [1], over 100 µM in test [2], 2.45 µM in test [4] and 44.7 µM in test [3]. For the same compound, in test [5], the IC50 is 4.9 µM.

For `O=C(CCN1CCCc2ccccc21)N1CCC1`, the Ki was 5.75 µM in test [1], 11.5 µM in test [2], 1.7 µM in test [4] and 4.47 µM in test [3]. Also, in test [5], the IC50 was 12 µM.

As for `O=C(CCN1CCCc2ccccc21)Nc1nccs1`, the Ki was 58.9 µM in test [1], over 100 µM in test [2] and 1.12 µM in test [3].

For `O=C(CCN1CCCc2ccccc21)N1CCCC1`, the Ki in test [1] is 1.58 µM; in test [2], 2.88 µM; in test [4] it was 0.288 µM; in test [3], 1.05 µM. Further, the half-inhibitory concentration (IC50) in test [5] was 1.82 µM.

For `O=C(CCN1CCCc2ccccc21)N1CCCC1CO` (stereo not drawn), the Ki in test [1] was 11.7 µM; in test [2], 32.4 µM; in test [4] it was 5.13 µM; in test [3], 14.1 µM. Moreover, the IC50 in test [5] was 19.1 µM.

As to `CC(C)(C)OC(=O)N1CCN(CC(=O)n2c3ccccc3c3ccccc32)CC1`, the Ki in test [1] was 25.7 µM; in test [2] it was 21.9 µM; in test [4], 22.9 µM; in test [3], 12.9 µM. Further, the IC50 in test [5] is 18.6 µM.

As to `O=C(CCN1CCCc2ccccc21)Nc1cccc2ccccc12`, the Ki in test [1] was 4.07 µM; in test [2] it was 26.3 µM; in test [4], 0.912 µM; in test [3], 9.33 µM. The IC50 in test [5] was 0.339 µM.

For the compound `O=C(CCN1CCCc2ccccc21)NCc1cccc(F)c1`, the values for the Ki in test [1], in test [2] and in test [3] were 6.46 µM, 12.9 µM and 2.04 µM, respectively.

Regarding `CC1CCCCN1CC(=O)n1c2ccccc2c2ccccc21` (stereo not drawn), the Ki in test [1] was over 100 µM; in test [2], over 100 µM; in test [4], 95.5 µM; in test [3], over 100 µM. In test [5], the IC50 was 52.5 µM.

`O=C(CCN1CCCc2ccccc21)N1CCCC(O)C1` (stereo not drawn): the Ki in test [1] was 18.6 µM; in test [2], 53.7 µM; in test [4], 6.17 µM; in test [3], 33.1 µM. For the same compound, the IC50 in test [5] was 29.5 µM.

With `O=C(CCN1CCCc2ccccc21)Nc1ccccc1`, the figures for the Ki in test [1], in test [2] and in test [3] were 0.214 µM, 0.776 µM and 0.263 µM, respectively.
